Rows were chosen to be rich in hits. Some 1.9% of all compounds tested hit in one or more screens of this group.
Runt-SMMHC FRET: Runt domain-CBFb-SMMHC interaction inhibition. 220,000 tested, 0.74% active. Q01196+Q13951. AID 1434. Cerulean-Runt/Venus-CBFb-SMMHC FRET ratio 530/480, 1 h. inhibition, % at 20 µM;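 active = mean inhibition across duplicate retests at 20 µM reaching about 50%, limit read from the data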;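 note: 0% = DMSO wells and 100% = wells with excess untagged CBFb-SMMHC; inhibitors lower the FRET ratio by blocking Runt binding to CBFb-SMMHC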
Target sequence (Q01196 whole entry, looked up, the tested form may be a part): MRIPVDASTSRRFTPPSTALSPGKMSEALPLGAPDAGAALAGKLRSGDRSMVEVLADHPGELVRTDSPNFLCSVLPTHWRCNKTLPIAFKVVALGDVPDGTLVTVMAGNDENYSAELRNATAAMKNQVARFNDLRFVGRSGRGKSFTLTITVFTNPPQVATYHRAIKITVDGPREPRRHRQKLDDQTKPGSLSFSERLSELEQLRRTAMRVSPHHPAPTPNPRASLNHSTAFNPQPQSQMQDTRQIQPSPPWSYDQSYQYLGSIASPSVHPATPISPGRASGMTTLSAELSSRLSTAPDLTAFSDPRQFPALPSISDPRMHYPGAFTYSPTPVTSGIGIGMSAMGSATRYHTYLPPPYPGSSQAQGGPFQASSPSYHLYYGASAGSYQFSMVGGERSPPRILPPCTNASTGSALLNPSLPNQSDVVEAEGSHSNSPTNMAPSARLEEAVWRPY
Target sequence (Q13951 whole entry, looked up, the tested form may be a part): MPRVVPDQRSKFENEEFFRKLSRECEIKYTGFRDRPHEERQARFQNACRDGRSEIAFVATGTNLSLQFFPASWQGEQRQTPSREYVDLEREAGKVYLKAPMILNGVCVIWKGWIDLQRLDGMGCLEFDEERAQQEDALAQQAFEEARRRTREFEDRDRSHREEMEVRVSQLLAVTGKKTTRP
Hck Nef HTS: inhibitors of human Hck kinase activated by Nef. 220,000 tested, 0.68% active. P08631. inhibition, % at 20 µM. AID 463187. Recombinant Hck-YEEI plus Nef, Z-Lyte FRET kinase assay;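 active = Hck-Nef kinase inhibition above about 50%, limit read from the data; inactive = inhibition below that limit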;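 note: 0% = DMSO with Hck plus Nef and 100% = Hck alone without Nef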
Runt-CBFb FRET: blocks binding of human RUNX1 Runt domain to CBFb | Cerulean-Runt/Venus-CBFb FRET ratio 530/480, 1 h | inhibition, % at 20 µM | 220,000 tested, 0.46% active | AID 1496;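 active = inhibition over about 50% at 20 µM in the single-dose screen, limit read from the data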;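 note: 0% = DMSO wells and 100% = excess unlabeled CBFb competitor control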
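test system = Cerulean-tagged RUNX1 Runt domain (FRET donor) fusion protein | reagent = Venus-CBFb binding partner, 100 nM | incubation = protein complex preformed 1 h, compound exposure 1 h, room temperature, dark | detection = FRET fluorescence | read-out basis = loss of energy transfer signal | controls = 5 µM unlabeled CBFb as full-inhibition high control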
RanGTP-Impb inh: inhibitors of RanGTP-importin-beta interaction, primary screen, biochemical, FRET, CFP-Ran, YFP-importin-beta, homogeneous. inhibition, % (test concentration not listed). cell-free CFP-Ran/YFP-importin-beta FRET ratio. 300,000 tested, 1.1% active. AID 2216;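 active = more than half of the replicate wells show a fall in the fluorescence ratio signal beyond about 16%, limit read from the data, passing the limit was not always enough; inconclusive = exactly half of the replicate wells pass the set limit; inactive = fewer than half of replicates pass the limit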;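 note: 0% = DMSO wells and 100% = Ran loaded with GDP instead of GTP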
An asterisk follows results filed as active; ? = inconclusive; . = no result shown.

SMILES | Runt-SMMHC FRET | Hck Nef HTS | Runt-CBFb FRET | RanGTP-Impb inh
COc1ccccc1NCCC(=O)OCC(=O)Nc1ccc(Cl)cn1 | 0.6 | -17.2 | -1.5 | -0.6
O=S(=O)(Nc1ccc(-c2nc3cccnc3s2)cc1)c1cccs1 | 144.8* | 116.0* | 90.9* | 9.5
CCN1C(=O)/C(=C\N2CCCc3ccccc32)SC1=S | -0.2 | -0.9 | -1.8 | 9.7
CCCn1nc(NC(=O)C(C)(C)C)c2cc3cc(OC)ccc3nc21 | . | . | . | 67.3*
O=C(NCc1ccco1)C1CCN(C(=O)c2ccc(Cl)cc2Cl)CC1 | . | . | . | 3.7
O=C1CCCC2=C1C(c1ccc(Br)cc1)c1c([nH]c(=S)[nH]c1=O)N2 (stereo unspecified) | 68.1* | 0.0 | 46.2 | 2.5
COCCCn1c(=O)c2ccccc2n2c(=S)[nH]nc12 | . | . | . | 0.1
COc1cc(OC)c(C2CC(=O)N3CN(c4ccccc4C)CSC3=C2C#N)cc1OC (stereo unspecified) | 66.8* | 13.0 | 40.7 | -64.3
Cc1cccn2c(=O)c3cc(C#N)c(=NC(=O)c4cccs4)n(CC(C)C)c3nc12 | 88.1* | 15.7 | 39.0 | 151.3*
O=c1cc(NCc2ccccc2)nc2n1CCCS2 | 0.9 | 3.4 | -4.0 | 19.7*
CC(=O)c1cccc(NC(=S)NC(=O)c2ccccc2)c1 | -0.4 | 0.9 | -2.4 | -0.7
O=c1oc2c(CN3CCOCC3)c(O)ccc2c2ccccc12 | -13.5 | -2.0 | . | -5.5
CCOC(=O)CN1C(=O)N[C@@H](CCc2ccccc2)[C@H](C(C)=O)[C@H]1C | . | . | . | 1.0
N=c1c(S(=O)(=O)c2ccc(Br)cc2)cc2c(=O)n3ccccc3nc2n1Cc1ccco1 | . | . | . | 4.4
CCCS(=O)(=O)c1c(S(=O)(=O)CCC)c2cc(-c3ccncc3)ccn2c1C(=O)OC | 109.2* | 19.8 | 17.6 | -1.9
O=C1CC(/C=C/c2ccncc2)=Nc2ccccc2N1 | -0.2 | 32.4 | 0.9 | ?
CCc1ccc(C2=NN(c3ccc(S(N)(=O)=O)cc3)C(c3ccc(F)cc3)C2)cc1 (stereo unspecified) | 41.4 | 73.8* | 9.2 | ?
O=C1C(=O)N(CCN2CCOCC2)C(c2ccccn2)/C1=C(/O)c1ccc(F)cc1 (stereo unspecified) | 3.5 | -0.2 | 5.4 | 19.1*
CCN(c1ccccc1)S(=O)(=O)c1nnc(NC(=O)c2ccccc2OC)s1 | . | . | . | 18.9*
CC1(C)CC(=O)C(C=Nc2cccc(/N=C/C3=C(O)CC(C)(C)CC3=O)n2)=C(O)C1 | 6.8 | 1.0 | 3.1 | 32.4*
COCCn1c(N)c(C(=O)NCc2cccs2)c2nc3ccccc3nc21 | 69.7* | 44.1 | 14.5 | 84.4*
CCOc1ccc(NC2c3ccccc3C(=O)N2Cc2ccco2)cc1 (stereo unspecified) | -3.4 | 6.6 | 1.5 | 2.4
Clc1ccc(CCNc2ncnc3nc[nH]c23)cc1 | 1.4 | 28.5 | 2.2 | .
CCOC(=O)C1=C(O)/C(=C/c2cn(CC(=O)N3CCCC3)c3ccccc23)SC1=Nc1ccccc1 | 82.8* | 9.9 | 20.9 | -0.1
CN1CCN(c2nc3ccccn3c(=O)c2/C=C(\C#N)S(=O)(=O)c2ccc(Cl)cc2)CC1 | 4.8 | -27.1 | 0.0 | 96.7*
SMILES | Runt-SMMHC FRET | Hck Nef HTS | Runt-CBFb FRET | RanGTP-Impb inh
COc1cccc(-c2nnc(NC(=O)c3ccc4ncsc4c3)o2)c1 | -0.6 | 2.6 | 29.3 | -0.2
O=C(O)c1ccc(Nc2c3ccccc3nc3ccccc23)cc1 | . | . | . | 20.0*
Cc1ccn(CCC(=O)O)n1 | -1.8 | -1.7 | 2.5 | -1.0
CC(C)N1CCc2c(sc(NC(=O)CCc3ccccc3)c2C(N)=O)C1 | 92.5* | 21.6 | 78.1* | 130.3*
Cc1nc2nc(-c3ccc(F)cc3)cn2nc1C | . | . | . | 95.2*
O=S(=O)(N/N=C\c1ccc(-c2ccccc2Cl)o1)c1ccccc1 | 5.6 | 6.0 | 6.2 | 5.3
O=C(O)C(=O)/C(=C\c1ccccc1)c1ccc2ccccc2n1 | 51.5* | 18.0 | 7.1 | 30.9*
CC(=O)Nc1ccc(C2=NN(c3ccccc3)C(c3cccs3)C2)cc1 (stereo unspecified) | 54.6* | 23.8 | 22.8 | 1.0
CCN(CC)c1ccc(NC(=O)CNCc2ccccc2Cl)c(C)c1 | . | . | . | 1.3
CC(=O)c1nn(-c2cccc(Br)c2)cc1C(=O)c1ccc(Br)cc1 | 0.1 | -20.8 | -0.2 | 29.2*
Cc1cccn2c(=O)c3cc(C#N)c(=N)n(Cc4cccnc4)c3nc12 | . | 3.1 | . | .

Screens (PubChem)
